PMC3831659 (European journal of medicinal chemistry, 2013)

Experiments:
Vero cells = experiment: Cytotoxicity for Vero cells; type: cell-based
[1] = tested on: Toxoplasma gondii (tachyzoites); experiment: T. gondii tachyzoites growth assay; type: cell-based; settings: tachyzoites expressing red fluorescent protein in hTERT cells
Method in brief: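 hTERT host cells grown in high-glucose DMEM with 1% fetal bovine serum, 2 mM glutamine and 1 mM pyruvate at 37 °C in humid 5% CO2. They were inoculated with 4 × 10⁴ RFP-expressing tachyzoites/well in the same medium. Plates were incubated at 37 °C and read daily through covered lids, bottom fluorescence ex 544/em 590 nm. EC50 was fitted as I = Imax·C/(EC50 + C), with Imax = 100%.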

Trypanosoma cruzi = settings: protection not as efficient as ketoconazole (positive control); cited from earlier work
[2] = tested on: epimastigotes (EP strain); settings: ergosterol and its 24-ethyl analogue; cited from earlier work
T. cruzi (amastigotes) = settings: clinically more relevant form of T. cruzi; cited from earlier work

Row | SMILES | Cytotoxicity on Vero cells ED50 (Vero cells; Alamar Blue assay) [µM] | Toxoplasma gondii (tachyzoites) ED50 [1] | other results
1 | O=[N+]([O-])c1cccc(Oc2ccc(OCCOC3CCCCO3)cc2)c1 (stereo not drawn) [Compound 10, 4-(3-Nitrophenoxy)phenoxyethyl Tetrahydro-2H-pyran-2-yl Ether] | > 50 |  | 
2 | N#CSCCOc1ccc(Oc2cccc([N+](=O)[O-])c2)cc1 [Compound 13, 4-(3-Nitrophenoxy)phenoxyethyl Thiocyanate] | > 50 |  | 
3 | COc1ccc(Oc2ccc(OCCSC#N)cc2)cc1 [Compound 21, 4-(4-Methoxyphenoxy)phenoxyethyl Thiocyanate] | > 100 |  | 
4 | COc1cccc(Oc2ccc(OCCSC#N)cc2)c1 [Compound 22, 4-(3-Methoxyphenoxy)phenoxyethyl Thiocyanate] | > 50 | 6.7 ± 3.1 µM | 
5 | c1cncc(Oc2ccc(OCCOC3CCCCO3)cc2)c1 (stereo not drawn) [Compound 25, 4-(Pyridin-3-yloxy)phenoxyethyl Tetrahydro-2H-pyran-2-yl Ether] | > 50 | vanishing antiparasitic activity | 
6 | N#CSCCOc1ccc(Oc2cccnc2)cc1 [Compound 28, 4-(Pyridin-3-yloxy)phenoxyethyl Thiocyanate] | > 50 | 7.5 ± 0.8 µM | 
7 | N#CSCCOc1cccc(Oc2ccccc2)c1 [Compound 36, 3-Phenoxyphenoxyethyl Thiocyanate] | > 50 |  | 
8 | COc1ccc(Oc2cccc(OCCSC#N)c2)cc1 [Compound 37, 3-(4-Methoxyphenoxy)phenoxyethyl Thiocyanate] | > 50 |  | 
9 | N#CSCCOc1ccc(Oc2ccccc2)cc1 [WC-9, 4-Phenoxyphenoxyethyl thiocyanate] |  |  | effect on parasitemia in murine models of Chagas disease (Trypanosoma cruzi): able to impair parasitemia; depletion of parasite endogenous sterols [2]: almost complete disappearance of the parasite sterols; Cytotoxicity on Vero cells ED50 (Vero cells; African green monkey): > 50 µM; IC50 against T. cruzi amastigotes (T. cruzi (amastigotes)): low nanomolar range
